Screening results: PubChem, several laboratories
In the library only some 0.7% were active in any assay of this set; here they are far more common.
CaV13 ICDI inh: Disruptors of the CACNA1D IQ motif to Ca2+-dependent inactivation inhibitor domain association, primary screening, Förster resonance energy transfer in intact living …; hit rate 0.098% among 340,000; inhibition, % at 12.3 µM; AID 743397; HEK cells, CFP/YFP FRET ICDI-IQ, plate reader, 10 min; percent FRET-ratio fall versus neutral wells;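 active = mean replicate inhibition of at least 30% and at least 1% of replicates passing that level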;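 also: 0% = median of the neutral control wells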
N-glyco inh: blocks N-linked glycosylation in D54 reporter cells; hit rate 0.23% among 360,000; reporter increase, % at 12.5 µM; AID 588692; D54 ERlucT glycosylation luciferase reporter, 24 h; percent of 100 nM tunicamycin response;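 active = mean luciferase reporter signal, scaled so untreated is 0 and the glycosylation-blocking control 100, at or above a set limit in every replicate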;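 also: luciferase carries N-glycosylation sites so blocking glycosylation raises the light; 0% = median of neutral control wells and 100% = median of 100 nM tunicamycin wells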
Vif imaging: inhibitors of HIV Vif | HEK293T cells, Vif self-association by quenched fluorescence, imaging, 24 h | inhibition, % at 7.49 µM | hit rate 0.35% among 340,000; in the data active = inhibition above about 50%, passing the limit was not always enough
NPR1 activator: GC-A (human) enzyme activation | HEK293 GC-A cells, cGMP TR-FRET, EC30 ANP; 0% at EC30 ANP, 100% saturating ANP | activation, % at 10 µM | hit rate 0.14% among 370,000; in the data active = activation above about 40%
Xi reactivation: reactivates the inactive X chromosome in mouse fibroblasts | hit rate 0.055% among 360,000 | activation, % at 7.58 µM | XiGFP mouse fibroblasts, % GFP-positive cells imaging, 3 d; cells co-treated with 5-aza-dC sensitizer; scaled so ellipticine positive control = 100% | AID 743238;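 active = mean normalized replicate activation at least 10% and every replicate at or above 10%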;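 also: 0% = median of on-plate neutral control wells and 100% = ellipticine 6 µM median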
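Schedule: 3 d treatment, 15 min room-temperature fixation; system: 68-5-11 XiGFP fibroblast line; buffer or medium: DMEM plus 5-aza-dC sensitizer; control set: ellipticine 6 µM positive control; compound: one concentration, pinned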
NPR2 activator: GC-B (human) receptor activation | HEK293-GC-B cells, CNP EC30, cGMP TR-FRET; 0% at EC30 CNP, 100% saturating CNP | activation, % at 10 µM | hit rate 0.11% among 370,000 | AID 1920062;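 active = activation at 10 µM reaching about 35% in either raw or pattern-adjusted values, limit read from the data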
Target sequence (P20594 whole entry, looked up): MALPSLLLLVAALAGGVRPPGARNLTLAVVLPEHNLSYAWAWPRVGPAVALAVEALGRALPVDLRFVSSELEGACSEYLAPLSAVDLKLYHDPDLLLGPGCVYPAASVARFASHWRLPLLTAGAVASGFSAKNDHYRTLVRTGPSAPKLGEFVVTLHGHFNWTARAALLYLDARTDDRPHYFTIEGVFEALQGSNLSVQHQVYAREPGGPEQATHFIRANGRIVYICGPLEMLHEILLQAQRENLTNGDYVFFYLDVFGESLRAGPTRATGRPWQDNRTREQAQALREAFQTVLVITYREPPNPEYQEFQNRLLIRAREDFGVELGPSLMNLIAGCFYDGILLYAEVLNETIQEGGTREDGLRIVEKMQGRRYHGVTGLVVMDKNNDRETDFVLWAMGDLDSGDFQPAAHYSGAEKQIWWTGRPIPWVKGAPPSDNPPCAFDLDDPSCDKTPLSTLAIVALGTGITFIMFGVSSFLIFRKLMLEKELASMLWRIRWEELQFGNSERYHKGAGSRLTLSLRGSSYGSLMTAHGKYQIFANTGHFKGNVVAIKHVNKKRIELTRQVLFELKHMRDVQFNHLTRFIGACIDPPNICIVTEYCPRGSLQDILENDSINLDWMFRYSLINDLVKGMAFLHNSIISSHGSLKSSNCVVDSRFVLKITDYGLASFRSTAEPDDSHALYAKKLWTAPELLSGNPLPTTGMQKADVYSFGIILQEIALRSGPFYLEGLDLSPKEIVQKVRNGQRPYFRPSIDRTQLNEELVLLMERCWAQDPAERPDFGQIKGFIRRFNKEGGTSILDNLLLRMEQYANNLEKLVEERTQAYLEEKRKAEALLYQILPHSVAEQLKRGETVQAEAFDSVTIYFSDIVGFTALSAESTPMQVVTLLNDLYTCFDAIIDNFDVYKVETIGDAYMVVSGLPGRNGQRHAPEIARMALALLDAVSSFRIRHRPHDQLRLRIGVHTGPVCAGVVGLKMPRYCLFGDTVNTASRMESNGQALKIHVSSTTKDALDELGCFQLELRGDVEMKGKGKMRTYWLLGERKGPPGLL
* hit, by the source's call; x = not tested or not shown; + = active, no number.

SMILES | CaV13 ICDI inh | N-glyco inh | Vif imaging | NPR1 activator | Xi reactivation | NPR2 activator
COCC(=O)N1[C@H](CO)[C@@H](c2ccc(-c3ccccc3)cc2)C12CN(C(C)=O)C2 | x | x | x | x | 0.0 | x
CCOC(=O)N1CCC(=NNC(=O)c2cc3ccccc3cc2O)CC1 | -9.6 | 4.0 | 2.3 | -2.0 | 0.0 | 1.6
Cc1ccc(-c2cc(C(=O)NCc3ccccn3)c3ccccc3n2)cc1 | -6.0 | 1.0 | 59.3* | 1.8 | x | 0.9
CCCNC(=O)C(Cc1ccccc1)NS(=O)(=O)c1ccc2c(c1)c(=O)n(C)c(=O)n2C (stereo not drawn) | -6.2 | 0.3 | -8.0 | -3.7 | 0.0 | 2.7
CC(O)CN(CC(C)O)c1ccc2c(c1)Cc1cc([N+](=O)[O-])ccc1-2 (stereo not drawn) | -47.2 | -3.1 | x | 45.2* | 29.2* | 27.4
COc1cc(NC(=O)COc2ccccc2)ccc1NC(=O)c1ccco1 | -2.1 | -0.7 | 66.2* | 0.9 | 0.4 | 12.1
O=C(NC1=NN(c2ccccc2)CC1)Nc1ccccc1F | -6.4 | 3.2 | 2.6 | 19.6 | 50.3* | -7.0
O=C1c2cccc3cccc(c23)C(=O)N1CCN1CCN(CC(O)COc2ccccc2)CC1 (stereo not drawn) | -1.9 | 2.2 | -6.7 | -1.1 | -0.1 | 0.5
CN1C(=O)c2cc(NC(=O)c3ccc(F)cc3)ccc2OC[C@@H]2O[C@@H](CC(=O)NC3CCC3)CC[C@H]21 | x | x | x | x | 0.1 | x
Cn1nnnc1SCC(=O)Nc1nc(-c2ccc(F)c(F)c2)cs1 | -3.0 | -0.8 | x | 42.0* | 0.1 | -0.2
Cc1ccc(S(=O)(=O)CCC(=O)NCc2ccc(Cl)cc2)cc1 | -2.1 | 2.2 | 14.7 | 2.8 | -0.1 | 2.3
C[C@H](CO)N1C[C@H](C)[C@@H](CN(C)Cc2ccncc2)Oc2c(NC(=O)Cn3cnnn3)cccc2C1=O | x | x | x | x | 0.3 | x
CCC(=O)N1[C@@H]2Cn3c(ccc(-c4cccnc4)c3=O)[C@H]1[C@@H](C(=O)N1CCc3ccccc3C1)[C@@H]2CO | x | x | x | x | 0.2 | x
COc1cc2cc(/C=C/C(=O)c3ccco3)c(Cl)nc2cc1OC | -4.1 | 48.8* | 33.1 | -9.7 | x | -17.0
C[C@@H]1CN([C@H](C)CO)C(=O)c2c(c3ccccc3n2C)-c2ccccc2CO[C@@H]1CN(C)C(=O)Nc1ccccc1C(F)(F)F | -5.5 | 1.3 | 53.0* | 6.0 | 0.0 | -0.1
COc1ccc(CC(=O)OCC(=O)Nc2ccc(N3CCOCC3)cc2)cc1 | -4.5 | 0.6 | 80.7* | 1.1 | 0.2 | -0.9
O=c1c2c3nc4ccccc4nc3n(Cc3ccccc3)c2ncn1Cc1ccco1 | -2.9 | 3.7 | -12.7 | 46.1* | x | 47.9*
COc1ccc(C(=O)Nc2nc3cc4c(cc3s2)OCCO4)c(OC)c1 | -4.4 | -1.1 | 78.5* | -3.4 | 0.0 | -4.1
COC(=O)c1c(-n2c(C)cc(C=O)c2C)sc2c1CCCC2 | -6.8 | -2.5 | 84.1* | -9.0 | x | -3.0
CC1CCN(c2cc(C#N)c(C#N)cc2[N+](=O)[O-])CC1 | -5.6 | -0.5 | 90.5* | -5.7 | x | -1.9
O=C(C[C@@H]1C[C@H]2c3cc(NS(=O)(=O)c4ccc(F)cc4)ccc3O[C@H]2[C@@H](CO)O1)NCc1cccc(F)c1 | x | x | x | x | 0.1 | x
CC(=O)N(c1ccccc1)c1nc(/C=C/C(=O)O)cs1 | -2.4 | 3.6 | 18.4 | -5.3 | 0.1 | 1.1
CCOc1ccccc1NC(=O)CN(c1cc(C)cc(C)c1)S(=O)(=O)c1c(C)noc1C | 29.3 | -2.5 | -2.9 | -10.3 | 0.1 | -2.0
Cc1cccc(N2CCN(S(=O)(=O)c3ccc(-c4ccc(=O)[nH]n4)o3)CC2)c1C | -4.4 | 39.8* | -5.7 | -3.8 | 0.0 | 1.4
CN(C)CCNC(=O)c1ccc(COc2ccc(Cl)cc2Cl)cc1 | -3.6 | -2.7 | 14.9 | 47.1* | x | -8.7
SMILES | CaV13 ICDI inh | N-glyco inh | Vif imaging | NPR1 activator | Xi reactivation | NPR2 activator
O=C(Cn1ncc2c3ccccc3n(Cc3cccc(Cl)c3)c2c1=O)NCC1CCCO1 (stereo not drawn) | -2.0 | 1.1 | -0.3 | -21.1 | 0.0 | -0.9
CCCc1cc(=O)oc2cc(OCc3cc(OC)c(OC)c(OC)c3)c(Cl)cc12 | -4.1 | 0.9 | 105.6* | 3.3 | x | 0.7
CN(C)CCN1C(=O)c2cccc3cc([N+](=O)[O-])cc(c23)C1=O | -18.7 | 43.2* | -9.7 | 8.0 | 0.0 | -2.9
Clc1ccc(C2=Nn3c(nnc3-c3n[nH]c4c3CCC4)SC2)cc1 | -3.4 | 37.1* | 27.9 | 26.2 | x | 28.4
COc1ccc(Cl)cc1C(=O)NCCN(C)C | -3.7 | -1.6 | 1.0 | -0.2 | x | 4.1
Cc1ccc(Nc2c(-c3ccccc3O)nc3cnccn23)cc1 | -6.1 | -2.4 | -4.1 | 48.5* | 0.0 | 17.4
COc1cc2c(cc1OC)C(=O)N1[C@H]3c4cc(C)ccc4OC[C@@H]3[C@H](c3ccccc3)[C@]1(C)C(=O)N2 | 2.6 | 52.0* | 0.5 | -1.8 | 0.1 | 4.1
CNC1CCc2cc(OC)c(OC)c(OC)c2-c2ccc(SC)c(=O)cc21 (stereo not drawn) | -2.0 | 3.2 | 102.9* | -7.1 | 0.2 | -1.6
Cc1cc(/C=C2/C(=O)N(C)C(=S)N2C)ccc1N1CCCC1 | -29.4 | -8.5 | 31.3 | 6.6 | 0.1 | -3.0
CC(=O)N(C)C[C@@H]1Oc2cc(-c3ccccc3F)ccc2S(=O)(=O)N([C@H](C)CO)C[C@@H]1C | x | x | x | x | -1.0 | x
CCOc1ccc(S(=O)(=O)NC(C)(C)C)cc1-c1nc2c(C(C)(C)C)nn(C)c2c(=O)[nH]1 | -8.9 | -14.3 | -20.8 | 56.8* | x | 60.5*
C[C@@H]1CCCCO[C@@H](CN(C)CC2CCCCC2)[C@H](C)CN([C@H](C)CO)C(=O)c2cc(NS(=O)(=O)c3cn(C)cn3)ccc2O1 | x | x | x | x | -1.1 | x
CCn1c(-c2ccsc2)nc2c1c(=O)[nH]c(=O)n2Cc1ccccc1 | -4.1 | 5.1 | -13.0 | 30.8 | x | 41.8*
Cc1ccc(NC(=O)c2cc(S(=O)(=O)N(C)C)ccc2N2CCCC2)cc1S(=O)(=O)N(C)C | -6.0 | 60.0* | 0.1 | 37.2 | -0.8 | 38.4*
COc1ccc2c3c([nH]c2c1)[C@H](CO)N(C(=O)c1cccnc1)CC31CN(Cc2cccnc2)C1 | x | x | x | x | 0.3 | x
COc1cc2c(cc1OC)C(=O)N1[C@H]3c4cc(Cl)ccc4OC[C@@H]3[C@H](c3ccccc3)[C@]1(C)C(=O)N2 | -3.8 | 45.2* | -6.2 | -8.1 | 0.0 | -5.5
C[C@H](CO)N1C[C@H](C)[C@H](CN(C)C(=O)CN2CCOCC2)Oc2ncc(C3=CCCCC3)cc2C1=O | x | x | x | x | 0.1 | x
O=C(O)C1(Nc2ccc(Cl)cc2)CCCC1 | -5.2 | 0.3 | 17.4 | 1.4 | 0.2 | 2.7
CCOc1ccccc1Nc1nnc(C)c(=O)[nH]1 | -4.8 | -2.4 | -8.1 | 2.2 | x | -6.0
C[C@@H]1CN([C@H](C)CO)C(=O)Cc2cc(NC(=O)Nc3ccccc3)ccc2O[C@H]1CN(C)C(=O)Nc1ccccc1 | x | x | x | x | 0.0 | x
